CHRM5 antagonist: CHRM5 antagonism in calcium assay; 360,000 tested, 0.59% active; P08912; CHO-hM5 cells, Fluo-8 calcium fluorescence, ACh EC80; inhibition, % at 3 µM;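 active means inhibition above a per-plate cutoff, the mean of that plate's test compounds plus 3 SD, cut at about 27% in these data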;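 further: 0% = acetylcholine EC80 with DMSO and 100% = DMSO without agonist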
Target sequence (P08912 whole entry, looked up): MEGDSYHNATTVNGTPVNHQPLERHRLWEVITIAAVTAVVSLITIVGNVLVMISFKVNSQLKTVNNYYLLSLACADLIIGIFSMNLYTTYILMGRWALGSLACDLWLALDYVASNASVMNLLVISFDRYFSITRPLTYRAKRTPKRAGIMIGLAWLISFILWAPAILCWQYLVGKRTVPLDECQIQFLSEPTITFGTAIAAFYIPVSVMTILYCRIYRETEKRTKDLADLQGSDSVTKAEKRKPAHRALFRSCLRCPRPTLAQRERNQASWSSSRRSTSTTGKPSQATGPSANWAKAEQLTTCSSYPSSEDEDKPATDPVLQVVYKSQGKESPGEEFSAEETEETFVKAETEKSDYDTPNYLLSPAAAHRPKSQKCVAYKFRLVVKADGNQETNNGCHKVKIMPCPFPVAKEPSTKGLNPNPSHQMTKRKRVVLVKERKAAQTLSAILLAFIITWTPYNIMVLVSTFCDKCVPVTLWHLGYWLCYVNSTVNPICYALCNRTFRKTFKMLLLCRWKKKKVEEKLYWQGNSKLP
M5 ag: agonists of human muscarinic M5 receptor (CHRM5); activation, % at 3 µM; 360,000 tested, 0.19% active; AID 624037; P08912; CHO-K1 hM5 cells, Fluo-8 calcium fluorescence; 0% DMSO wells, 100% maximal acetylcholine response;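 active means activation above the run's mean over test compounds plus 3 SD, cut at about 23% in these data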;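 further: signal is peak over basal fluorescence ratio across the kinetic read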
CHRM5 PAM: positive allosteric modulators of human muscarinic M5 receptor; P08912; CHO-K1 hM5, Fluo-8 calcium, ACh EC20 PAM; 0% = ACh EC20, 100% = ACh EC100; activation, % at 3 µM; 360,000 tested, 0.3% active;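 active means activation above the run cutoff, the mean activation of all test compounds plus 3 SD, cut at about 18% in these data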
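System: CHO-K1 cell line with stable human muscarinic M5 receptor expression | Also added: EC20 acetylcholine as agonist stimulus | Compound: One concentration, 3 µM final (nominal) | Timing: Fluo-8 loading 80 min at 37 °C plus 30 min room temperature | Measured by: Fluo-8 calcium dye fluorescence, kinetic read | Read-out basis: % activation, ACh-normalized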
M4 antag: CHRM4 antagonism in calcium assay | CHO-hM4 cells, ACh EC80, Fluo-8 calcium fluorescence | inhibition, % at 3 µM | AID 624125 | 360,000 tested, 0.73% active | P08173;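 active means inhibition above its plate's cutoff, the mean inhibition of sample wells plus 3 SD, cut at about 27% in these data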;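 further: 0% = acetylcholine EC80 with DMSO and 100% = DMSO without agonist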
M4 ag: CHRM4 agonism in calcium assay. P08173. CHO-K1 hM4/Gqi5, Fluo-8 calcium fluorescence; vehicle 0%, full acetylcholine response 100%. activation, % at 3 µM. 360,000 tested, 0.14% active. AID 624127;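 active means activation above the run mean over all test wells plus 3 SD, cut at about 32% in these data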;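 further: peak over basal fluorescence ratio per well then scaled between controls; 0% = DMSO wells and 100% = acetylcholine at EC100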
M4 PAM: CHRM4 positive allosteric modulation; AID 624126; P08173; activation, % at 3 µM; 360,000 tested, 0.4% active; CHO-K1 hM4/Gqi5, Fluo-8 calcium fluorescence, ACh EC20; 0% = ACh EC20, 100% = maximal ACh;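 active means activation above its plate's cutoff, the mean activation of sample wells plus 3 SD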
* = called active by the depositor. The list is not random: actives were taken first. Their share in the collection is about 1.9%.

SMILES	CHRM5 antagonist	M5 ag	CHRM5 PAM	M4 antag	M4 ag	M4 PAM
FC(F)(F)c1cc(CCN2CCNC[C@@H]2CC2CCCCC2)cc(C(F)(F)F)c1	26	-11	-39	29*	0	-8
CCCN(Cc1nnc(-c2cccs2)o1)C(=O)CN1C(=O)NC2(CCCCC2)C1=O	9	0	-3	2	0	-2
COc1cc(C(=O)OCC(=O)NC(N)=O)cc(CN2C(=O)c3ccccc3C2=O)c1OC	17	-1	-6	13	0	-1
CCOC(=O)c1ccccc1NC(=O)CSc1nncn1C	7	-1	2	-7	0	1
Brc1ccc(C2=CC(c3cccs3)n3ncnc3N2)cc1 (stereo not drawn)	14	27*	-21	4	37*	-29
CN(C)CCC(Oc1ccccc1OCc1ccccc1)c1ccccc1 (stereo not drawn)	28*	-10	-33	-1	27	-55
Cc1cccc(N2C(=O)c3cccc4c(N)ccc(c34)C2=O)c1	51*	380*	-31	29*	104*	-18
Cc1ccc(-c2noc(C3CCCN(C(=O)c4c(F)cccc4F)C3)n2)cc1 (stereo not drawn)	2	4	-10	-1	12	3
c1ccc(Nc2cccc3ccccc23)cc1	1	-1	-5	-18	-1	4
Cc1ccc(CNC(=O)c2cccc3c2C(=O)c2ccc(N4CCCCC4)cc2S3(=O)=O)cc1	32*	61*	-36	14	99*	-17
CCCCNC(=S)Nc1ccc(C(F)(F)F)cc1	34*	0	-28	-3	10	-9
CCC1(COC(=O)Nc2cccc(Cl)c2)COC1	6	1	-3	-2	2	-5
CC(=O)c1c(C)[nH]c(C(=O)OCc2ccccc2)c1C	4	1	-10	-6	6	-7
CCOC(=O)Cn1c(=N)n(CCOc2ccc3ccccc3c2)c2ccccc21	10	6	-21	9	39*	-9
CCCCn1c(N)c(N(CCOC)C(=O)c2cc3c(s2)CCCCC3)c(=O)[nH]c1=O	10	-2	-6	-8	1	24*
CC(C)CC1(C(=O)O)NC(c2ccccc2O)C2C(=O)N(C(C)C)C(=O)C21 (stereo not drawn)	-1	1	-4	-5	0	4
OC[C@@H]1CN(Cc2ccncc2)C[C@H](n2cnc3c(N4CCOCC4)ncnc32)O1	-4	0	0	-10	1	14
Cc1cc(C)c(C)c(S(=O)(=O)N2CCN(c3ncnc4sc(C)c(C)c34)CC2)c1C	7	-3	1	-5	1	8
Cc1c(C(=O)NCc2ccccc2)oc2ccc(S(=O)(=O)N3CCC4(CC3)OCCO4)cc12	11	5	-14	12	10	-8
COc1ccc2c3c(cccc13)C(=O)CC2	29*	34*	-10	26	78*	-22
CCN(C[C@H]1N[C@@](CC)(C(=O)OC)[C@H]2C(=O)N(C)C(=O)[C@@H]12)C(=O)Nc1ccc(C(F)(F)F)cc1	-3	-1	1	-11	1	4
COc1cc(C)nc(N(C)C(C)=O)n1	7	-1	-8	-4	0	3
Cc1cccc(OCCn2c(CCCO)nc3ccccc32)c1	-2	-4	-1	-1	3	0
COc1ccc(-c2c[n+]3c(n2-c2ccccc2)SCC3)cc1	0	-17	6	22	0	-12
CCc1ccc(NC(=S)N(Cc2ccccc2)Cc2ccccn2)cc1	13	-5	0	-5	0	-3
SMILES	CHRM5 antagonist	M5 ag	CHRM5 PAM	M4 antag	M4 ag	M4 PAM
FC(F)C(F)(F)c1cc(-c2ccc(Cl)cc2)n[nH]1	9	17	-9	28*	9	-13
Cc1cccc(N(C)S(=O)(=O)c2cc3c(cc2C)n(C)c(=O)c(=O)n3C)c1	6	-2	-4	-1	4	-7
CCCOC(=O)c1ccc(NC(=O)CCOc2ccccc2)cc1	2	-1	-3	-1	0	-7
COC(=O)c1ccc(NC(=O)Nc2ccc(F)c(Cl)c2)cc1	31*	15	-21	9	25	-8
CC(OC(=O)c1cccc(O)c1)C(=O)N(C)Cc1ccccc1 (stereo not drawn)	7	0	-6	5	1	2
N#C/C(=C\c1ccccn1)c1nc2ccccc2s1	17	44*	-20	18	20	-10
CCCNC(=O)C1(C)CCCN(C(=O)c2ccc(C)c(F)c2)C1 (stereo not drawn)	10	0	-2	10	0	1
Cc1ccc(S(=O)(=O)N2CCN(C(=O)CSc3ccc(F)cc3)CC2)cc1	29*	0	19*	24	15	32*
CC1(C)N=C(N)N=C(N)N1c1ccccc1	-1	-6	3	-4	1	7
CC(C)N1CCN(c2ccncc2S(=O)(=O)N2CCCCC2)CC1	65*	-3	-20	24	0	-11
CN1CCN(CCc2nc3cc(NC(=O)COc4ccc(Cl)cc4)ccc3n2C)CC1	25	-7	-9	12	-2	-7
COc1ccc(NS(=O)(=O)c2ccc3c(c2)CCCN3C(C)=O)cc1	-1	2	-6	-5	4	-1
O=C(CSc1nnc(Cn2nnc3ccccc32)o1)N(Cc1ccc(F)cc1)c1ccccc1	37*	1	-15	21	10	-20
CN(C)c1ccc(NC(=O)CN2CCC(NC(=O)C3CCCCC3)CC2)cc1	-4	-1	6	-1	1	5
CC1CN(C(=O)c2ccc(NS(=O)(=O)c3ccc(C(C)(C)C)cc3)cc2)CC(C)O1 (stereo not drawn)	2	48*	-4	12	33*	-6
Cc1cccn2c(=O)c3cc(C(=O)O)n(C)c3nc12	1	2	-1	-6	0	2
O=C(NNS(=O)(=O)c1ccc([N+](=O)[O-])cc1)C(=O)Nc1cccc(C(=O)O)c1	-7	-2	6	-9	1	19*
CC(C)CNS(=O)(=O)c1ccc(CCC(=O)NC2CCCCC2)cc1	-14	7	20*	-8	2	1
COC(=O)c1cccc(NC(=O)Nc2ccc(Cl)c(Cl)c2)c1	32*	12	-26	12	27	-8
CCCCn1cnc2c(cnn2-c2ccc(F)cc2)c1=O	2	1	-6	37*	1	-5

Compound activity deposited in PubChem BioAssay by The Scripps Research Institute Molecular Screening Center.
